Laboratory results: the RNAGym collection of RNA variant scans (doi:10.1038/s41586-018-0170-7)

B1: tRNA (parent)
chain: GUUCCGUUGGCGUAAUGGUAACGCGUCUCCCUCCUAAGGAGAAGACUGCGGGUUCGAGUCCCGUACGGAACG

Variants of: B1
Assay: yeast fitness, log relative to wild type (ln ratio); higher = fitter; tRNA-Arg(CCU), competitive growth, 37 C, 1 M NaCl
Procedure, shortened: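 A combinatorial tRNA-Arg(CCU) variant library was carried on a HIS3 centromeric plasmid in BY4742 lacking the chromosomal gene, from two independent transformations. Pools grew 4 generations in SC-HIS at 30 °C, then ~6.5 generations (~26.5 h) in SC-HIS 1M NaCl at 37 °C, with three outputs per input. Variants were counted by 125 bp paired-end Illumina sequencing. Fitness is ln of each genotype's generations (OD-scaled log2 output/input frequency, inverse-variance weighted across replicates) over the wild-type's.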

Variant | yeast fitness (ln)
G1A U2G G6U A43C A69G A70G C71U | -0.439
G1A U2G G6U C46U C66U A70G | -0.238
G1A U2C A43C A70U C71U | -0.278
G6A A43C C66A A70U | -0.188
U2C C27U A70U C71U | -0.104
G1A G6U C27U C66A A69G A70G C71U | -0.31
G1A U2C G6U C27U A70U | -0.134
G1A U2C G6U A43C A70U C71U | -0.195
U2G G6U A43C C46U C66A A70G | -0.251
G6U C46U C66A A69G A70G | -0.00994
G1A G6A A70G | -0.156
G1A C27U C46U A69G C71U | -0.047
G1A U2G C66U | -0.159
G6U C66U A70U C71U | -0.315
G6A C27U C46U | -0.149
U2G G6A C27U C66U A69G A70U | -0.0719
G1A U2G C27U A70G C71U | -0.371
G1A G6U A43C C46U C66U C71U | -0.275
U2G A43C C66A A70G | -0.103
U2C G6A A43C C46U C66A A70U C71U | -0.0318
C27U C66U A69G A70G | -0.19
U2G G6A A43C C46U A69G A70U C71U | -0.347
G6U C27U A43C C46U A70U | -0.206
G1A U2C C46U A70G | -0.014

Variant | yeast fitness (ln)
G1A U2G A43C C46U C66A A69G A70U C71U | -0.233
G1A U2C G6A C46U A70U | -0.0702
G1A G6U C27U A43C C46U C66U | -0.475
G1A A43C C46U C66A A69G C71U | -0.216
G1A U2C C27U C46U A69G A70U C71U | -0.359
G6U C46U C66U A70U C71U | -0.302
G6A C27U A43C C66A A70U C71U | -0.37
G6U A43C C66U A69G A70U | -0.356
G1A G6U C27U A43C C46U C66A C71U | -0.138
U2C G6A C27U A43C C46U A69G C71U | -0.113
G1A A43C C46U C66U A69G A70G C71U | -0.263
U2G G6U A43C C46U C66U | -0.191
G1A A43C C46U C66U A69G C71U | -0.295
G1A U2C C46U C66U | -0.00756
G6A A43C C46U C66U A70G | -0.0403
U2C G6U C27U A43C A70U C71U | -0.253
G6U C46U A69G A70G C71U | -0.253
U2G G6A C27U A43C C46U C66A A69G A70U | -0.187
U2G C46U A70G | -0.0123
G1A G6U C27U C46U C66U A70G | -0.234
C46U C66U A70G | -0.0429
G1A U2G G6A C46U C66U A70G | -0.11
G1A U2C G6A A43C A70G C71U | -0.13
G1A U2G G6A C27U A43C C66U A70G | -0.337

Variant | yeast fitness (ln)
G1A G6A C27U A43C C66U A70U C71U | -0.381
G1A A43C C66U A69G A70U C71U | -0.338
G6U C27U A43C C46U A70U C71U | -0.336
U2C G6A C66U A69G A70U C71U | -0.343
G1A G6U C27U A69G A70U C71U | -0.505
U2C C27U C46U C66A A70U C71U | -0.134
G1A U2C G6A C27U A43C A70U | -0.0697
U2G G6A C27U A43C A69G C71U | -0.391
G1A U2C C46U A69G A70G C71U | 0.00686
G1A U2C G6A C27U C46U C71U | -0.157
U2G G6A C27U A43C C46U A69G A70G C71U | -0.297
U2G C27U C66A A69G C71U | -0.197
G1A U2G C46U C71U | -0.25
G6A C27U A43C C46U C66U A69G | -0.188
U2G A43C | -0.0825
G1A G6A C27U C66U A70G C71U | -0.566
G6A C46U C66A A70G | -0.117
G1A U2C G6A A43C C46U A69G A70G C71U | -0.119
G1A U2G A43C C66A A70U C71U | -0.396
U2C C66A A69G A70U C71U | -0.496
U2G C27U C46U A69G A70U | -0.0139
G1A C46U C66A A70U | -0.0792
U2G C46U C66A A69G A70U | -0.0347
G1A U2G G6A C27U C46U A69G A70G | -0.226

Variant | yeast fitness (ln)
U2G A43C C66A A70U C71U | -0.316
G1A U2G G6U C27U C46U A69G A70U | -0.314
G1A U2G G6U C27U C46U A69G A70G | -0.474
C27U C46U C66U A70U C71U | -0.197
G1A U2G A43C C46U C66U A70G C71U | -0.243
G6U C27U C46U A70U | -0.167
G1A G6U C66A A69G C71U | -0.032
G1A U2C C27U A43C A69G C71U | -0.173
C46U C66A A69G A70U C71U | -0.282
U2C G6U C46U A70U C71U | -0.0786
G1A U2G G6A A43C A70G C71U | -0.224
G1A U2G G6A C46U | -0.0789
U2G C66A A69G C71U | -0.145
G1A C27U A70G C71U | -0.11
G1A U2G C46U C66A A70U | -0.109
G1A G6U A43C C46U C66U A69G A70U | -0.305
G1A U2G G6U A43C C66A C71U | -0.265
G1A U2C A43C C46U C66U A70U | -0.132
G1A U2C A43C C46U C66U A70G | -0.0459
U2C G6U C27U C66U A69G A70U | -0.378
U2G G6U C27U A43C C46U C71U | -0.197
U2C G6A C27U C46U A70G | -0.0764
G6A A43C A70U | -0.143
G1A U2C C66A A70G C71U | -0.208

Variant | yeast fitness (ln)
G6A C46U C66U A69G A70G | -0.0235
U2G G6A A43C C66U A69G A70U | -0.235
U2C G6A C27U C46U C66A A70G | -0.0252
U2G G6A A43C C46U C66U A69G A70U C71U | -0.379
U2C G6U C27U A43C C66U A70G C71U | -0.313
G1A U2G G6A C27U A43C C46U A69G A70G C71U | -0.424
A69G C71U | -0.0165
G1A U2C C27U A43C C46U A69G A70U | -0.0492
U2C A70U C71U | -0.0765
G1A G6A C27U A70U | -0.293
G6A C27U C46U C66U A70U | -0.0845
U2G G6A C27U C46U C66U A70G | -0.364
C46U A69G A70U | -0.0401
U2C C46U C66U A70G | 0.0022
U2C G6A A43C A70G C71U | -0.129
G1A U2G G6U C27U C46U C66A A70U C71U | -0.0752
G1A G6U C27U C46U C66A A70U C71U | -0.415
U2C G6U C27U A43C A69G C71U | -0.343
U2C G6U C27U C46U C66A A69G A70U | -0.114
U2G G6U C46U C66A A70U C71U | -0.0156
U2G C66U A70U C71U | -0.543
U2C C66A A69G A70U | -0.0958
U2C C66A A69G A70G | -0.0883
G6U C27U A43C C66A A69G | -0.264

Variant | yeast fitness (ln)
G1A C27U C46U C66A A70G | -0.213
U2G C27U C66A A69G A70U | -0.155
G6A C27U A70G C71U | -0.291
G1A G6U A43C C46U C66A | -0.278
G1A U2G A43C A70G | -0.108
G6U C27U A43C C66U A69G A70G C71U | -0.473
C27U A43C A69G A70U C71U | -0.419
U2G C66A A70U C71U | -0.0556
G1A U2G G6A C46U A70G | -0.176
G1A U2C A43C C66A A70G C71U | -0.128
G1A U2G A43C C46U A69G A70U C71U | -0.29
G1A U2C C27U A43C C46U C66A A70G | -0.102
G1A U2G C27U A43C C46U A70U | -0.229
G1A U2G G6A C27U C46U C66U A69G A70U C71U | -0.542
U2G C27U C46U C66A A69G A70G C71U | -0.184
U2G G6U C27U A43C A69G C71U | -0.439
U2C G6A A70G C71U | -0.105
G1A A43C C46U C66A A70U | -0.082
U2G C46U C66U A69G A70U | -0.0704
G1A C27U C46U A70G C71U | -0.0653
G1A U2G G6U C46U C71U | -0.251
G6A A43C C46U C66A A70U C71U | -0.312
G1A U2G G6A C27U A70G C71U | -0.336
U2C G6A C27U C46U A69G A70G C71U | -0.331

Variant | yeast fitness (ln)
U2C A43C C66U C71U | -0.24
U2C G6A A43C C46U C66A | -0.2
C27U C66U A70G C71U | -0.183
C27U C46U C71U | -0.028
G1A G6A C27U C46U C66U A69G A70G | -0.338
G1A U2C G6U A43C C46U C66A A70G C71U | -0.0283
C27U C66U A69G A70U C71U | -0.369
U2C C27U A69G A70G C71U | -0.0353
U2G G6U A43C C66U A70U C71U | -0.464
U2C G6A C27U C46U C66U A69G A70U | -0.284
U2C C27U A43C C66A A70U | -0.145
U2G C27U A43C C46U C66A A69G A70G C71U | -0.183
G1A G6U C27U C46U C66U A69G A70G C71U | -0.388
U2C G6A C27U A43C A70G C71U | -0.156
U2C G6A A43C A69G A70G C71U | -0.153
G1A U2C G6U C27U A43C C46U A70U | -0.151
G1A A43C C66A A70U C71U | -0.321
G6U C46U C66U A70U | -0.297
G1A U2C G6U A43C C46U A69G A70G | -0.126
G1A U2C G6U C27U C46U C66U A69G A70G C71U | -0.699
U2C A69G A70G | -0.0175
G1A G6A C27U C46U A69G A70G | -0.224
U2C G6U C27U A43C C66A A69G A70G C71U | -0.431
